Laboratory results taken from ChEMBL document CHEMBL1799933, “Discovery of a selective allosteric M1 receptor modulator with suitable development properties based on a quinolizidinone carboxylic acid scaffold” (J Med Chem, 2011).
Substitutions are numbered along the chain they refer to. pIC50: −log10 of the molar value. Calls of active or inactive are those of the source. The calls are words filed in the database; no cut-off is given here.

Experiments:
[1] = biological target: T1, Muscarinic acetylcholine receptor M1 (Homo sapiens) (UniProt P11229); experiment: Agonist activity at human muscarinic M1 receptor expressed in CHONFAT cells assessed as enhancement of acetylcholine-induced calcium mobilization preincubated for 4 mins measured after 1 hr by FLIPR assay; assay type: functional, cell-based
T1 sequence (whole entry): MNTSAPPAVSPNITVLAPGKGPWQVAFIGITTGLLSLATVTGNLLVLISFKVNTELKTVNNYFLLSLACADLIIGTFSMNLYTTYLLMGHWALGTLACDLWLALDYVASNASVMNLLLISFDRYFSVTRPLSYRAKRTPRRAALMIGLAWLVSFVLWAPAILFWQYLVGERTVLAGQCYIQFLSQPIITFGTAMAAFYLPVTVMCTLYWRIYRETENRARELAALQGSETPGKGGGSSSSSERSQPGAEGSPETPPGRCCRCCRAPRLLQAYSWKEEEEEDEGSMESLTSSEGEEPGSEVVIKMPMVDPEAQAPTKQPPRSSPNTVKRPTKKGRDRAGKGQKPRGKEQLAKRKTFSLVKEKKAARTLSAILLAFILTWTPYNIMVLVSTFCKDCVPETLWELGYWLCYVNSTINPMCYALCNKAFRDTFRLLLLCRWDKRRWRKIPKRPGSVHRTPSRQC
In short: (§1)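 CHO-NFAT cells expressing the named muscarinic receptor (human M1–M4; rhesus, dog or rat M1 in CHO-K1) were plated at 25,000 cells/well and grown overnight at 37 °C, 6% CO2. Cells were loaded with 1 μM Fluo-4AM for 1 h, washed, and preincubated 4 min with serially diluted compound (final DMSO 0.67%). They were then stimulated 4 min with an EC20 of ACh, and Ca2+ flux was read by FLIPR384.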

[2] = Plasma protein binding in rat serum by equilibrium dialysis method; assay type: ADME, cell-free; settings: read-out: PPB (converted)
In short: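 Protein binding measured by equilibrium dialysis against rat or human serum.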

[3] = Passive permeability of the compound at 5 uM; assay type: ADME; settings: not told
Plasma = experiment: Drug level in Sprague-Dawley rat plasma at 10 mg/kg, po; assay type: ADME, organism-based; set-up: dose 10 mg/kg, route oral; settings: in vivo
In short: (§2)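 Rats dosed orally at 10 mpk. Plasma, brain and CSF sampled at 2 h and concentrations determined by bioanalysis.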

Brain = experiment: Drug level Sprague-Dawley rat brain at 10 mg/kg, po; assay type: ADME, organism-based; set-up: dose 10 mg/kg, route oral; settings: in vivo, read-out: Drug uptake; in short: as §2
[4] = Ratio of drug level in brain to plasma of Sprague-Dawley rat at 10 mg/kg, po; assay type: ADME, organism-based; set-up: dose 10 mg/kg, route oral; settings: read-out: BPR; in short: as §2
[5] = Ratio of drug level in cerebrospinal fluid to fraction unbound level in plasma of Sprague-Dawley rat at 10 mg/kg, po; assay type: ADME, organism-based; set-up: dose 10 mg/kg, route oral; settings: in vivo
[6] = Lipophilicity, log P of the compound; assay type: physicochemical; settings: octanol/water
[7] = Oral bioavailability in rat at 3 mg/kg; assay type: ADME, organism-based; settings: in vivo
In short: (§3)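 Rats (n = 2) dosed orally at 3 mg/kg and IV at 1 mg/kg. Interanimal variability under 20% for all values.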

[8] = Half life in rat at 3 mg/kg, po and 1 mg/kg, iv; assay type: ADME, organism-based; settings: in vivo; in short: as §3
[9] = Clearance in rat at 3 mg/kg, po and 1 mg/kg, iv; assay type: ADME, organism-based; settings: in vivo; in short: as §3
[10] = Oral bioavailability in dog at 3 mg/kg; assay type: ADME, organism-based, Canis lupus familiaris; settings: in vivo
In short: (§4)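 Dog PK, n = 2 animals. Given orally at 3 mg/kg and intravenously at 1 mg/kg. Interanimal variability under 20% for all values.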

[11] = Half life in dog at 3 mg/kg, po and 1 mg/kg, iv; assay type: ADME, organism-based, Canis lupus familiaris; settings: in vivo; in short: as §4
[12] = Clearance in dog at 3 mg/kg, po and 1 mg/kg, iv; assay type: ADME, organism-based, Canis lupus familiaris; settings: in vivo; in short: as §4
[13] = Half life in rhesus monkey; assay type: ADME, organism-based, Macaca mulatta; settings: in vivo
[14] = Clearance in rhesus monkey; assay type: ADME, organism-based, Macaca mulatta; settings: in vivo
[15] = Metabolic stability in dog NADPH-fortified hepatic microsomes assessed as oxidative metabolism; assay type: ADME, Canis lupus familiaris, Liver
In short: (§5)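 Compound incubated with NADPH-fortified hepatic microsomes from rat, dog, monkey or human. Oxidative metabolism monitored.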

[16] = Metabolic stability in monkey NADPH-fortified hepatic microsomes assessed as oxidative metabolism; assay type: ADME, Macaca mulatta, Liver; settings: rhesus monkey; in short: as §5
[17] = Metabolic stability in human NADPH-fortified hepatic microsomes assessed as oxidative metabolism; assay type: ADME, Liver; in short: as §5
[18] = biological target: T1, Muscarinic acetylcholine receptor M1 (Homo sapiens); experiment: Agonist activity at human muscarinic M1 receptor expressed in CHONFAT cells assessed as increase in calcium mobilization at 10 uM preincubated for 4 mins measured after 1 hr by FLIPR assay; assay type: functional, cell-based
[19] = biological target: Muscarinic acetylcholine receptor M3 (Homo sapiens) (UniProt P20309); experiment: Agonist activity at human muscarinic M3 receptor expressed in CHONFAT cells assessed as increase in acetylcholine-induced calcium mobilization at 10 uM preincubated for 4 mins measured after 1 hr by FLIPR assay; assay type: functional, cell-based; in short: as §1
[20] = biological target: Voltage-gated inwardly rectifying potassium channel KCNH2 (Homo sapiens, UniProt Q12809); experiment: Inhibition of human ERG
[21] = Agonist activity at dog muscarinic M1 receptor expressed in CHOK1 cells assessed as potentiation of acetylcholine-induced calcium mobilization preincubated for 4 mins measured after 1 hr by FLIPR assay; assay type: functional, Canis lupus familiaris, CHO-K1; in short: as §1
[22] = biological target: T2, Muscarinic acetylcholine receptor M1 (Macaca mulatta) (UniProt P56489); experiment: Agonist activity at rhesus monkey muscarinic M1 receptor expressed in CHOK1 cells assessed as potentiation of acetylcholine-induced calcium mobilization preincubated for 4 mins measured after 1 hr by FLIPR assay; assay type: functional, cell-based; settings: CHO-K1; in short: as §1
T2 sequence (whole entry): T1 sequence (whole entry) with A265P, E277D

Mus musculus [23] = experiment: Antiamnesic activity against scopolamine-induced dementia in ip dosed B6SJL mouse assessed as increase in freezing behavior after 24 hrs; assay type: functional, organism-based
In short: (§6)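 Male B6SJL mice, 10 weeks old and naive (n = 12–16/group), were given compound IP in 5% beta-cyclodextrin and/or scopolamine 0.3 mg/kg in 0.9% saline 30 min before training. Training was 2 tone (3 kHz, 85 dB, 30 s)–footshock (0.5 mA, 1 s) pairings 2 min apart. Freezing in the same chamber was video-scored 24 h later.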

Mus musculus [24] = experiment: Antiamnesic activity against scopolamine-induced dementia in B6SJL mouse assessed as increase in freezing behavior at 30 mg/kg, ip after 24 hrs; assay type: functional, organism-based; set-up: dose 30 mg/kg; in short: as §6
Mus musculus [25] = experiment: Antiamnesic activity against scopolamine-induced dementia in ip dosed B6SJL mouse assessed as increase in freezing behavior at 3 uM plasma concentration; assay type: functional, organism-based

Chain of Muscarinic acetylcholine receptor M3 (Homo sapiens) (P20309 whole entry, looked up): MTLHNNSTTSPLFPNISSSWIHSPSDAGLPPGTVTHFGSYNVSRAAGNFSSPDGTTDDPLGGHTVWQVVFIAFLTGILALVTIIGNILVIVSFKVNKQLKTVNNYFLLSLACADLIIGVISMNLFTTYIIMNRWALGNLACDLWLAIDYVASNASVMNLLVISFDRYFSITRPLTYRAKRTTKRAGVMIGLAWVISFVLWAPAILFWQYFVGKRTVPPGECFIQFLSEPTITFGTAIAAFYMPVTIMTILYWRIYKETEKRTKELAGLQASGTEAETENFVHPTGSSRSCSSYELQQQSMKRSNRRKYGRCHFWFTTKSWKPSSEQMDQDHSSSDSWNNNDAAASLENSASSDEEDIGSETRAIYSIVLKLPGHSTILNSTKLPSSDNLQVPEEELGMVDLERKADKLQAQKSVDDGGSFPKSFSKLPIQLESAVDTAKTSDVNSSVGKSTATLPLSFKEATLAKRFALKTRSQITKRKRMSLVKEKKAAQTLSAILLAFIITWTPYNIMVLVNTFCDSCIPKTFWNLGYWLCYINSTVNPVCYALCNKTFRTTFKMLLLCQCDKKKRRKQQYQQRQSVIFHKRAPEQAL
Chain of Voltage-gated inwardly rectifying potassium channel KCNH2 (Q12809 whole entry): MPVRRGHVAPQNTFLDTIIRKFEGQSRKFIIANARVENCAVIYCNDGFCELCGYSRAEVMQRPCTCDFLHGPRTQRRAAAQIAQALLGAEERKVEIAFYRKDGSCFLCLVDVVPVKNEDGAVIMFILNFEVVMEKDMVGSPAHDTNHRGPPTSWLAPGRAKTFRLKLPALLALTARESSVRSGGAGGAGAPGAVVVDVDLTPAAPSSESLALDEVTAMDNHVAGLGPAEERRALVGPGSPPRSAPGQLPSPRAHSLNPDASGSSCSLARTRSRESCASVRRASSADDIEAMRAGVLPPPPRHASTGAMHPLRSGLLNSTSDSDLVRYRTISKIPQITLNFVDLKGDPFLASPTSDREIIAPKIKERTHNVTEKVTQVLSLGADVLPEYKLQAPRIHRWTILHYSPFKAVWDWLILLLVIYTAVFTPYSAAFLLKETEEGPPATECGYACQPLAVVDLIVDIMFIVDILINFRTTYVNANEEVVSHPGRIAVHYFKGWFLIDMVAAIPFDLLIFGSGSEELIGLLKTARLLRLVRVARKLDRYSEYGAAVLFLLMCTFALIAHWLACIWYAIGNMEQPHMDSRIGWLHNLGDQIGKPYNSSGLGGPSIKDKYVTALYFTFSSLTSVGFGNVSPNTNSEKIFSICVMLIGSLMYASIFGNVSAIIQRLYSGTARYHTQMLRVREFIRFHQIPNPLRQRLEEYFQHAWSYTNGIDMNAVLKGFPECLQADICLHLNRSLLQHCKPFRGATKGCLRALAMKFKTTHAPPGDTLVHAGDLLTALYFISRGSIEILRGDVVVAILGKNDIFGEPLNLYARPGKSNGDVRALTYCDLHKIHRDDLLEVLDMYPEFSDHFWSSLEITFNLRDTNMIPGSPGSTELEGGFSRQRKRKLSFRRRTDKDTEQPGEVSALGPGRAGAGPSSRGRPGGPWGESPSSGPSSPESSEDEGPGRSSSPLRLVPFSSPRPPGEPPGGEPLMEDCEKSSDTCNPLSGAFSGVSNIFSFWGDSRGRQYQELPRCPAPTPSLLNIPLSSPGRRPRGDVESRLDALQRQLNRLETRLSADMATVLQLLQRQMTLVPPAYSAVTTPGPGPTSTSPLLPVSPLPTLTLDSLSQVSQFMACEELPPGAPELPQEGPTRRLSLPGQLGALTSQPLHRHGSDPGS

N#CC1(c2ccccn2)CCN(Cc2cc(C(=O)O)c(=O)n3ccccc23)CC1 [MSD-M1PAM]
IP [1]: 135 nM
fraction unbound [2]: 0.318
Papp at 5 µM [3]: 18 ×10⁻⁶ cm/s
concentration (Plasma): 1480 nM
concentration (Brain): 306 nM
Kp [4]: 0.23
Ratio [5]: 0.3
logP [6]: 0.15
bioavailability [7]: 68%
half-life [8]: 1.7 h
clearance [9]: 13.5 mL/min/kg
bioavailability [10]: 62%
half-life [11]: 4.4 h
clearance [12]: 7.4 mL/min/kg
half-life [13]: 3.6 h
clearance [14]: 17 mL/min/kg
Stability [15]: Stable
Stability [16]: Stable
Stability [17]: Stable
Activity [18]: Active
Activity [19]: inactive
pIC50 [20]: < 4.52
IP [21]: 100 nM
IP [22]: 49 nM
Activity (Mus musculus [23]): Dose-dependent effect
Activity (Mus musculus [24]): Active
Activity (Mus musculus [25]): Active
